Test results: paper PMC4681692 (Child's nervous system : ChNS : official journal of the …, 2015)
Read-outs that look alike come from different tables or passages of the source.

Tests used:
glioblastoma cell lines = details: combination with Akt inhibitor MK-2206, compared to monotherapy; cited from earlier work
[1] = system: platinum-resistant ovarian carcinoma xenograft model; details: cited from earlier work
[2] = system: NOTCH1 cleavage (NICD1) in PBMCs; assay: NICD1 expression in PBMCs by Western blot; type: in vivo, human; details: for patients with NICD1 expression decreased from baseline: PBMCs
[3] = children, 3-days-on/4-days-off schedule; cited from earlier work
NOTCH = details: adults, weekly administration; cited from earlier work
[4] = Plasma pharmacokinetics of weekly MK-0752, dose 1 course 1; type: in vivo; details: human, oral, both dose levels
Summary of the method: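 Children with recurrent CNS tumours took oral test compound capsules once weekly at 1,000 or 1,400 mg/m2, in 28-day courses. Heparinised blood was drawn before dose 1 of course 1 and at 1, 2, 3, 6, 8 (±2), 24 (±4) and 48 h after it. Plasma drug was measured by validated LC-MS/MS and analysed non-compartmentally. β came from the last two measurable points, and t1/2 = ln(2)/β.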

amyloid peptide levels = details: animal models; cited from earlier work
NOTCH pathway genes = details: healthy adults, once weekly dosing; cited from earlier work
[5] = system: refractory adult solid tumors; details: cited from earlier work
[6] = system: children with recurrent CNS tumors; details: 3-days-on/4-days-off schedule; cited from earlier work
[7] = cited from earlier work; for t1/2: adults
recurrent CNS tumors [8] = details: children, 3-days-on/4-days-off schedule; cited from earlier work
recurrent CNS tumors [9] = assay: Tumor response in phase I trial of weekly MK-0752; type: in vivo, human
Summary of the method: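 The oral test compound was given once weekly at 1,000 or 1,400 mg/m2 in 28-day courses, using a rolling-6 design. Disease was assessed at baseline, after course 2 and after every other course thereafter. Patients got up to 6 courses unless disease progressed, and those with stable disease after 6 courses could receive up to 13 more.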

[10] = system: children with recurrent central nervous system (CNS) malignancies; details: in vivo
advanced breast cancer = details: with docetaxel, MK-0752 days 1-3, of 30 evaluable patients; cited from earlier work

In the case of `O=S1(=O)N[C@@]2(CN1CC(F)(F)F)[C@@H]1CC[C@H]2Cc2ccc(/C=C/CN3CCC(C(F)(F)F)CC3)cc2C1` [MRK003], the “effect of combination on migratory and invasive potential of glioblastoma” value (glioblastoma cell lines) is listed as “synergistic inhibition” and the “combination effect with paclitaxel” value [1] is listed as “synergy”.

With `O=C(O)CC[C@H]1CC[C@@](c2cc(F)ccc2F)(S(=O)(=O)c2ccc(Cl)cc2)CC1` [MK-0752] the “change in NICD expression in PBMCs” value ([2]; 24 hours after the higher dose (1,400 mg)) was “dose-dependent decrease”, the “patients with NICD1 expression decreased from baseline” value ([2]; 24 hours post MK-0752, 1,000 and 1,400 mg/m^2) was 6 of 7 and the “patients with NICD1 expression decreased from baseline” value ([2]; 24 hours post MK-0752, treated at 1,400 mg/m^2 (n=3)) was “all three”. For the same compound, the t1/2 [3] was 11.4 h, the “dose achieving target inhibition” value (NOTCH) was 3,200 mg and the half-life ([4]; median t1/2, all 10 patients) was 21.7 h. The half-life ([4]; t1/2 (range), all 10 patients) was 9.8 to 42.2 h, the blood-brain barrier penetration (amyloid peptide levels) was “penetrate the blood-brain barrier” and the “reduction of amyloid peptide levels” value (amyloid peptide levels) was 50%. For the same compound, the “duration of decreased expression of NOTCH pathway genes” value (NOTCH pathway genes) was “at least 96 hours”, the “duration of CR” value ([5]; one adult patient with anaplastic astrocytoma, 1,800 mg once weekly) was > 1 year and the “duration of SD” value ([5]; one adult patient with glioblastoma multiforme, 4,200 mg once weekly) was > 1 year. The “dose-limiting toxicity preventing dose escalation beyond 260 mg/m^2” value [6] was “dose-limiting elevations of AST and ALT”, the well-tolerated dose [6] was 260 mg/m^2 and the Cmax ([7]; adults receiving 1,800 mg (~1,040 mg/m^2) weekly) was 84.2 µg/mL. For the same compound, the t1/2 ([7]; weekly 1,800 mg (~1,040 mg/m^2)) was 13.8 h, the t1/2 ([7]; weekly 2,400 mg (~1,400 mg/m^2)) was 16.2 h and the “evaluable patients with prolonged SD (3 and 4 cycles)” value (recurrent CNS tumors [8]) was 2 of 17. The “patients with prolonged SD (6 and 10 cycles)” value (recurrent CNS tumors [9]; all evaluable patients, weekly schedule) was 2 of 9, the objective responses (recurrent CNS tumors [9]; weekly 1,000 and 1,400 mg/m^2) was “No objective responses” and the ALT increase ([10]; human) was 2. It also gave an AST increase ([10]; human) of 2, an Allergic rhinitis ([10]; human) of 1 and an Anorexia ([10]; human) of 1. It also gave a Diarrhea ([10]; human) of 4, a Dizziness ([10]; human) of 1 and a Dry skin ([10]; human) of 1. It also gave a Fatigue ([10]; human) of 1, a Hyperglycemia ([10]; human) of 1 and a Hypermagnesemia ([10]; human) of 1. For the same compound, the Hypoalbuminemia ([10]; human) was 2, the Hypokalemia ([10]; human) was 1 and the Hypomagenesemia ([10]; human) was 2. The Hypophosphatemia ([10]; human) was 2, the Hypotension ([10]; human) was 1 and the “Increased Hemoglobin” value ([10]; human) was 1. For the same compound, the Leukopenia ([10]; human) was 2, the Nausea ([10]; human) was 1 and the Vomiting ([10]; human) was 2. The “grade 4 toxicities” value ([10]; human) was “no grade 4 toxicities”, the “Non-dose-limiting grade 3 toxicities” value [10] was “lymphopenia, neutropenia, and anemia” and the “dose-limiting diarrhea and GI toxicity” value [10] was “not observed”. The “patients with PR” value (advanced breast cancer) was 9 and the “patients with SD” value (advanced breast cancer) was 11.
